Results published in ChEMBL document CHEMBL4387708, “Enhancement of Benzothiazoles as Pteridine Reductase-1 Inhibitors for the Treatment of Trypanosomatidic Infections” (J Med Chem, 2019).

Key:
[1] = Inhibition of N-terminal His-tagged Trypanosoma brucei pteridine reductase 1 using di-hydrobiopterine as substrate measured at 1 min interval for 50 mins in presence of NADPH
In short: (§1)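 Photometric PTR1 assay with NADPH and dihydrobiopterin substrate. H₄B formation is coupled non-enzymatically to cytochrome c reduction, read as signal increase at 550 nm.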

[2] = target: T1, Pteridine reductase 1 (Leishmania major) (UniProt Q01782); experiment: Inhibition of Leishmania major pteridine reductase 1 at 50 uM using di-hydrobiopterine as substrate in presence of NADPH relative to control; in short: as §1
T1 sequence (whole entry): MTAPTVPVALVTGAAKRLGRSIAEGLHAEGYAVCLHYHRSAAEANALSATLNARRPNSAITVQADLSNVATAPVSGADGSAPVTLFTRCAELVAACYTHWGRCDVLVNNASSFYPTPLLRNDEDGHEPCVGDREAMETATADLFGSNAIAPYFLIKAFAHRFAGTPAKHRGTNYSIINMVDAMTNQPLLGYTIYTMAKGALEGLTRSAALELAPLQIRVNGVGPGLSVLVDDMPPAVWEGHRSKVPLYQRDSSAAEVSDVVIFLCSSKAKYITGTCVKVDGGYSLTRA

Leishmania infantum = experiment: Growth inhibition of luciferase expressing Leishmania infantum axenic amastigotes infected in human THP1 cells at 10 uM measured after 72 hrs by steady-glo luminescence assay relative to control; format: organism-based; settings: for growth inhibition (GI): leishmania infantum, 72 h, 10 µM; for inhibition at 10 µM: Leishmania infantum, THP-1, 72 h, read-out: GI
Trypanosoma cruzi = experiment: Growth inhibition of trypomastigote form of Trypanosoma cruzi Y infected in human U2OS cells at 50 uM measured after 72 hrs by DRAQ5 DNA dye based confocal microscopic analysis relative to control; format: organism-based; settings: for growth inhibition (GI): trypanosoma cruzi, 50 µM; for inhibition at 50 µM: Trypanosoma cruzi, Y, U2OS, read-out: GI
[3] = Cytotoxicity against human U2OS cells assessed as reduction in cell number; format: cell-based
Trypanosoma brucei [4] = experiment: Growth inhibition of Trypanosoma brucei bloodstream forms at 10 uM measured after 72 hrs by resazurin-based fluorescence assay relative to control; format: organism-based; settings: for inhibition at 10 µM: Trypanosoma brucei, read-out: GI
[5] = Cytotoxicity against human A549 cells after 48 hrs by Celltiter-glo assay; format: cell-based
Trypanosoma brucei [6] = experiment: Inhibition of N-terminal His-tagged Trypanosoma brucei pteridine reductase 1 at 50 uM using di-hydrobiopterine as substrate measured at 1 min interval for 50 mins in presence of NADPH relative to control; in short: as §1
Pteridine reductase 1 = target: T2, Pteridine reductase 1 (Leishmania major, UniProt Q01782); experiment: Inhibition of Leishmania major pteridine reductase 1 using di-hydrobiopterine as substrate in presence of NADPH; settings: read-out: IC50; in short: as §1
T2 sequence (Q01782 whole entry): T1 sequence (whole entry)

[7] = Cytotoxicity against human THP1 cells after 72 hrs by MTT assay; format: cell-based, THP-1; settings: read-out: NOAEL
[8] = Mitochondrial toxicity in human 786-O cells measured after 6 hrs by MitoTracker Red chloromethyl-X-rosamine based assay; format: cell-based, 786-0
[9] = Selectivity ratio of IC50 for Leishmania major pteridine reductase 1 to IC50 for N-terminal His-tagged Trypanosoma brucei pteridine reductase 1
Cytochrome P450 1A2 = target: T3, Cytochrome P450 1A2 (Homo sapiens, UniProt P05177); experiment: Inhibition of human CYP1A2 expressed in baculovirus infected insect cells using beetle D-luciferin as substrate preincubated for 30 mins followed by NADPH addition and measured after 30 mins by CYP450-Glo assay
T3 sequence (P05177 whole entry): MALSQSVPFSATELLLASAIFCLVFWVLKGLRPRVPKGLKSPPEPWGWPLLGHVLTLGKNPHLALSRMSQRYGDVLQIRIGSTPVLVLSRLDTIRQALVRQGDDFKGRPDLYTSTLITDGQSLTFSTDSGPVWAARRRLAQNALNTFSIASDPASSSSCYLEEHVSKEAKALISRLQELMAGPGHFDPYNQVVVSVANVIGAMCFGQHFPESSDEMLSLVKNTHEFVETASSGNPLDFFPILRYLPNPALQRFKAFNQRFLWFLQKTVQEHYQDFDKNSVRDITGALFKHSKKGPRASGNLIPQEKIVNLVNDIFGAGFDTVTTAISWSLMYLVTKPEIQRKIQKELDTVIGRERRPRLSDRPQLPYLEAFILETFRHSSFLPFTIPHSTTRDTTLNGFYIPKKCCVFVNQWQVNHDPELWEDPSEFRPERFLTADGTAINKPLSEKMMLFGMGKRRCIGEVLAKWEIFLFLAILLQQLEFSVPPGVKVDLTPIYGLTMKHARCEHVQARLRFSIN

Cytochrome P450 2C19 = Cytochrome P450 2C19 (Homo sapiens, UniProt P33261); experiment: Inhibition of human CYP2C19 expressed in baculovirus infected insect cells using beetle D-luciferin as substrate preincubated for 30 mins followed by NADPH addition and measured after 30 mins by CYP450-Glo assay
Chain of Cytochrome P450 2C19 (P33261 whole entry): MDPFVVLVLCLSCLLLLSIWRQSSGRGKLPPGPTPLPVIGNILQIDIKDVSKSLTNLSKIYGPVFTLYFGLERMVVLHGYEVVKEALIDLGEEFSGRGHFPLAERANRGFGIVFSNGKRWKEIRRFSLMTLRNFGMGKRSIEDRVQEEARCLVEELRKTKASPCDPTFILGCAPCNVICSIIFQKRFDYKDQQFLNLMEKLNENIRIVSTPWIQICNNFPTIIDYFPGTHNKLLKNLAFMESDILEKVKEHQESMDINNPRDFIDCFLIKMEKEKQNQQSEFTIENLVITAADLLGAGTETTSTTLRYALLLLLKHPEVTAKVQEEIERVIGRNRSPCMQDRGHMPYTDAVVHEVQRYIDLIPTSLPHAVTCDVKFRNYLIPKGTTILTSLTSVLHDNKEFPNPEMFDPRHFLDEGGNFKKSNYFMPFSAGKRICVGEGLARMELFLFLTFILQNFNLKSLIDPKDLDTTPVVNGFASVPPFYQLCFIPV

Cytochrome P450 2C9 = Cytochrome P450 2C9 (Homo sapiens, UniProt P11712); experiment: Inhibition of human CYP2C9 expressed in baculovirus infected insect cells using beetle D-luciferin as substrate preincubated for 30 mins followed by NADPH addition and measured after 30 mins by CYP450-Glo assay
Chain of Cytochrome P450 2C9 (P11712 whole entry): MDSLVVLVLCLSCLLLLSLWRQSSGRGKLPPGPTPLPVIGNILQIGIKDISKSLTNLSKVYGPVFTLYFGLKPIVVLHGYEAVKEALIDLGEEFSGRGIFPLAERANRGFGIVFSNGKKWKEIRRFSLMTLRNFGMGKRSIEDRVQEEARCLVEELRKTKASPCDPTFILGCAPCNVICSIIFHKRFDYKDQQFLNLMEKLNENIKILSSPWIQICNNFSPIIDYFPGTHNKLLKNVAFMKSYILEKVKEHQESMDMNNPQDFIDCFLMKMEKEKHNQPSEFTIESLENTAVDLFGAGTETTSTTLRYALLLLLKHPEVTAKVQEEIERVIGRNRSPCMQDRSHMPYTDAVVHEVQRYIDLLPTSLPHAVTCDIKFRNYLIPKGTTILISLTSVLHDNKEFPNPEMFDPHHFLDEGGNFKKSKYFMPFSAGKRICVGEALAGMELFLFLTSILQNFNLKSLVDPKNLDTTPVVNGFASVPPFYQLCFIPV

[10] = target: Voltage-gated inwardly rectifying potassium channel KCNH2 (Homo sapiens, UniProt Q12809); experiment: Displacement of Tracer Red from human ERG by fluorescence polarization assay
Chain of Voltage-gated inwardly rectifying potassium channel KCNH2 (Q12809 whole entry): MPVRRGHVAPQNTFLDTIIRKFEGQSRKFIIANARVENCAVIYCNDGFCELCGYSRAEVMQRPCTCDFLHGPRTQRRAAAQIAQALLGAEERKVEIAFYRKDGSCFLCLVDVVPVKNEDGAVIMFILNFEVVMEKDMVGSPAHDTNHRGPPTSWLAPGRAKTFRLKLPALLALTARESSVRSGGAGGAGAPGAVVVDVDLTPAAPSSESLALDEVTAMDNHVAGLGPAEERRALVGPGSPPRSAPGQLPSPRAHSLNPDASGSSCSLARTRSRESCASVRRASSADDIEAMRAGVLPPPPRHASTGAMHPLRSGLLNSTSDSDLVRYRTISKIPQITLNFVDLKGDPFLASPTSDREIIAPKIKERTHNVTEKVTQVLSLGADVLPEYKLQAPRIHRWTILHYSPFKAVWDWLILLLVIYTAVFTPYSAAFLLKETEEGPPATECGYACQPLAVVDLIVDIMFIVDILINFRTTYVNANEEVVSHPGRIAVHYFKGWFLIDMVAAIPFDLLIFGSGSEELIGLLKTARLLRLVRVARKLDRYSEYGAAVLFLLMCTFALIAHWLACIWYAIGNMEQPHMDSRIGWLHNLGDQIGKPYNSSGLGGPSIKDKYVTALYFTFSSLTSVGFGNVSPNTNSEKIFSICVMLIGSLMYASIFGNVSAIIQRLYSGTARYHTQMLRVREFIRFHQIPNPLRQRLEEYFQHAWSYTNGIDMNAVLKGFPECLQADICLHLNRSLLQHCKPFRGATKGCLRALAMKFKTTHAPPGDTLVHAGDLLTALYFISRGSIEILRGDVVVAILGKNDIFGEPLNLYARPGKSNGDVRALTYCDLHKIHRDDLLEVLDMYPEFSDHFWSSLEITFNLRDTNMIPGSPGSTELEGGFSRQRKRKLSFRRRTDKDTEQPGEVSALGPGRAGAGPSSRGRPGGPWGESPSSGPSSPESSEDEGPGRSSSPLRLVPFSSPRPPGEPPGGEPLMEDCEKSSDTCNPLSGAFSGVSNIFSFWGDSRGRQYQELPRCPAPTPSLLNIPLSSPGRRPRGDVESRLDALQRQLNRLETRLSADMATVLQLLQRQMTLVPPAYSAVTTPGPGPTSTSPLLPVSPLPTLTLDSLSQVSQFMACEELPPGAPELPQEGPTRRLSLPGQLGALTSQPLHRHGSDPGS

Cytochrome P450 2D6 = Cytochrome P450 2D6 (Homo sapiens, UniProt P10635); experiment: Inhibition of human CYP2D6 expressed in baculovirus infected insect cells using beetle D-luciferin as substrate preincubated for 30 mins followed by NADPH addition and measured after 30 mins by CYP450-Glo assay
Chain of Cytochrome P450 2D6 (P10635 whole entry): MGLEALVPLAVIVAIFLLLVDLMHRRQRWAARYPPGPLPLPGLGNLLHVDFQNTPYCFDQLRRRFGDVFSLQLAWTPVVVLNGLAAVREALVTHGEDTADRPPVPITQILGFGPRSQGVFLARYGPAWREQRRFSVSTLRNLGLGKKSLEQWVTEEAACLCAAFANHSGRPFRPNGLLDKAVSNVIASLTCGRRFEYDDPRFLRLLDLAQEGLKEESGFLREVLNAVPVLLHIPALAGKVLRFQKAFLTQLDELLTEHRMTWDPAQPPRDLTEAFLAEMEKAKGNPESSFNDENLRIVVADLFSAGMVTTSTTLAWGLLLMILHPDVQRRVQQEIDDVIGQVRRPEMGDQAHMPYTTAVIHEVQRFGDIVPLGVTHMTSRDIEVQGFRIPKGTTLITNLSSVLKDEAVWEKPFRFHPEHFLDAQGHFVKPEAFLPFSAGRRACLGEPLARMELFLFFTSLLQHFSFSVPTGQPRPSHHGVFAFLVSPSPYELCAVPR

Cytochrome P450 3A4 = Cytochrome P450 3A4 (Homo sapiens, UniProt P08684); experiment: Inhibition of human CYP3A4 expressed in baculovirus infected insect cells using beetle D-luciferin as substrate preincubated for 30 mins followed by NADPH addition and measured after 30 mins by CYP450-Glo assay
Chain of Cytochrome P450 3A4 (P08684 whole entry): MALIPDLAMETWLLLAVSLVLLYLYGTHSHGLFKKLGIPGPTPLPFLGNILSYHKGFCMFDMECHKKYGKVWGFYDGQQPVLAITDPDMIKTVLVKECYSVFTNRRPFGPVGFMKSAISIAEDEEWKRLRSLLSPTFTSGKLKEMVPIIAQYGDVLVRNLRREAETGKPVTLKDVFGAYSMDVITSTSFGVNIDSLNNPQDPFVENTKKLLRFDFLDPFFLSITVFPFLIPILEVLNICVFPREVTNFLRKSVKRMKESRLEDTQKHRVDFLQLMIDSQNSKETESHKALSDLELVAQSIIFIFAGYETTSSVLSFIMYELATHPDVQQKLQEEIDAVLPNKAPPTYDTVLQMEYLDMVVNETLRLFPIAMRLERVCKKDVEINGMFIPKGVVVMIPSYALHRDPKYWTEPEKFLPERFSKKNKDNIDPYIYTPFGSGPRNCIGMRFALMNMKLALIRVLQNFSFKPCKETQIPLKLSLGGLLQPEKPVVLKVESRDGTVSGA

| SMILES | IC50 [1] [µM] | inhibition [2] [%] | growth inhibition (GI) (Leishmania infantum) | growth inhibition (GI) (Trypanosoma cruzi) | GI50 [3] [µM] | GI50 at 48 h [5] [µM] | inhibition (Trypanosoma brucei [6]) [%] | IC50 (Pteridine reductase 1) [µM] | MNTC at 72 h [7] [µM] | IC50 at 6 h [8] [µM] | Ratio IC50 [9] | IC50 (Cytochrome P450 1A2) [µM] | IC50 (Cytochrome P450 2C19) [µM] | inhibition at 50 µM (Trypanosoma cruzi) [%] | inhibition at 10 µM (Trypanosoma brucei [4]) [%] | IC50 (Cytochrome P450 2C9) [µM] | IC50 [10] [µM] | IC50 (Cytochrome P450 2D6) [µM] | IC50 (Cytochrome P450 3A4) [µM] | other results |
| --- | --- | --- | --- | --- | --- | --- | --- | --- | --- | --- | --- | --- | --- | --- | --- | --- | --- | --- | --- | --- |
| Nc1nc2ccc(OC(F)(F)F)cc2s1 [RILUZOLE] | 15.1 | > 60 | Non-Toxic | Non-Toxic | > 25 | 10 to 25 | > 60 | 94.1 | > 25 | > 25 |  |  |  |  |  |  |  |  |  | growth inhibition (GI) (Trypanosoma brucei [4]; trypanosoma brucei, 10 µM): Non-Toxic |
| CSc1ccc2nc(N)sc2c1 |  | 26.9 | Non-Toxic |  | > 25 | > 25 | 16.7 |  | > 25 | < 10 | 2 to 100 | < 10 | < 10 | 22.5 | 12 | > 25 | < 10 | < 10 | > 25 |  |
| Nc1nc2ccc(S(=O)(=O)Cc3ccccc3)cc2s1 | 57.6 | 27.1 | Non-Toxic | Non-Toxic | > 25 | > 25 | > 60 |  | > 25 | > 25 | 2 to 100 | > 25 | > 25 |  | 5 | > 25 | > 25 | 10 to 25 | > 25 |  |
| COc1ccc2nc(N)sc2c1 |  | 15.2 | Non-Toxic |  | > 25 | < 10 | 29.9 |  | > 25 | < 10 | 2 to 100 | 10 to 25 | 10 to 25 | 32.9 | 6 | > 25 | < 10 | < 10 | 10 to 25 |  |
| COc1cc(CNC(=O)c2ccc3nc(N)sc3c2)cc(OC)c1OC |  | 67.1 | Non-Toxic |  | > 25 | > 25 | 30.8 |  | > 25 | > 25 | 2 to 100 | > 25 | > 25 | 19.8 | 9 | > 25 | > 25 | > 25 | > 25 |  |
| N=C(N)c1ccc(OCCCCCOc2ccc(C(=N)N)cc2)cc1 [PENTAMIDINE] |  |  |  |  |  | > 25 |  |  | > 25 | > 25 |  | > 25 | > 25 |  |  |  |  | 10 to 25 |  |  |
| Nc1nc2ccc(C(=O)N(CCO)Cc3ccccc3)cc2s1 | 58.1 | 24.1 |  | Non-Toxic | > 25 | > 25 | > 60 |  | > 25 | > 25 | 2 to 100 | > 25 | > 25 |  | 8 | > 25 | > 25 | < 10 | 10 to 25 | inhibition at 10 µM (Leishmania infantum): 20% |
| Nc1nc2ccc(C(=O)NCc3ccc(C(=O)NCc4ccccc4)cc3)cc2s1 | 6.85 | > 60 | Non-Toxic | Non-Toxic | > 25 | > 25 | > 60 | 18.9 | 10 to 25 | > 25 |  | > 25 |  |  | 53 |  | > 25 |  |  |  |
| Nc1nc2ccc(S(=O)(=O)Cc3ccc(Cl)c(Cl)c3)cc2s1 |  | 26.9 |  |  | > 25 | 10 to 25 | 16.7 |  | 10 to 25 | > 25 | 2 to 100 | > 25 | < 10 | 32.8 | 37 | > 25 | > 25 | < 10 | 10 to 25 | inhibition at 10 µM (Leishmania infantum): 21% |
| Nc1nc2c(O)cc(C(=O)NCc3ccccc3)cc2s1 |  | > 60 |  |  | > 25 | > 25 | 47.8 | 2.48 | > 25 | > 25 | 2 to 100 | > 25 | 10 to 25 | 28.8 | 15 | > 25 | > 25 | < 10 | < 10 | inhibition at 10 µM (Leishmania infantum): 11% |
| CCc1nc(N)nc(N)c1-c1ccc(Cl)cc1 [PYRIMETHAMINE] | 0.09 |  |  |  |  |  |  | 13.6 |  |  |  |  |  |  |  |  |  |  |  |  |
| COC(=O)C1CCN(C(=O)c2ccc(CNC(=O)c3ccc4nc(N)sc4c3)cc2)CC1 | 21.8 | 1.97 | Non-Toxic | Non-Toxic | > 25 | > 25 | > 60 |  | > 25 | < 10 | 2 to 100 | > 25 | > 25 |  | 24 | > 25 | < 10 | > 25 | > 25 |  |
| COC(=O)C1CCN(C(=O)c2ccc3nc(N)sc3c2)CC1 |  | 23.3 |  |  | > 25 | > 25 | 36.4 |  | > 25 | > 25 | 2 to 100 | 10 to 25 | > 25 | 64.2 | 19 | 10 to 25 | > 25 | 10 to 25 | 10 to 25 | inhibition at 10 µM (Leishmania infantum): 8% |
| Nc1nc2ccc(C(=O)NCCc3cccs3)cc2s1 | 7.5 | 18.3 | Non-Toxic |  | > 25 | > 25 | > 60 |  | > 25 | > 25 | 2 to 100 | 10 to 25 | > 25 | 29.8 | 17 | > 25 | < 10 | < 10 | > 25 |  |
| COC(=O)C1CCN(C(=O)c2ccc(COc3ccc4nc(N)sc4c3)cc2)CC1 | 3.3 | > 60 | Non-Toxic |  | > 25 | > 25 | > 60 | 31.9 | 10 to 25 | > 25 |  | > 25 |  | 27 | 52 |  | > 25 | > 25 | > 25 |  |
